The values below come from ChEMBL document CHEMBL2062428, “Cyclooxygenase-1-selective inhibitors based on the (E)-2'-des-methyl-sulindac sulfide scaffold” (J Med Chem, 2012).

The structures appear in SMILES notation. Activity calls are given as the source filed them. The calls are words filed in the database; no cut-off is given here.

The target of assay [1] is T1, Prostaglandin G/H synthase 1 (Ovis aries) (UniProt P05979).
T1 sequence (whole entry): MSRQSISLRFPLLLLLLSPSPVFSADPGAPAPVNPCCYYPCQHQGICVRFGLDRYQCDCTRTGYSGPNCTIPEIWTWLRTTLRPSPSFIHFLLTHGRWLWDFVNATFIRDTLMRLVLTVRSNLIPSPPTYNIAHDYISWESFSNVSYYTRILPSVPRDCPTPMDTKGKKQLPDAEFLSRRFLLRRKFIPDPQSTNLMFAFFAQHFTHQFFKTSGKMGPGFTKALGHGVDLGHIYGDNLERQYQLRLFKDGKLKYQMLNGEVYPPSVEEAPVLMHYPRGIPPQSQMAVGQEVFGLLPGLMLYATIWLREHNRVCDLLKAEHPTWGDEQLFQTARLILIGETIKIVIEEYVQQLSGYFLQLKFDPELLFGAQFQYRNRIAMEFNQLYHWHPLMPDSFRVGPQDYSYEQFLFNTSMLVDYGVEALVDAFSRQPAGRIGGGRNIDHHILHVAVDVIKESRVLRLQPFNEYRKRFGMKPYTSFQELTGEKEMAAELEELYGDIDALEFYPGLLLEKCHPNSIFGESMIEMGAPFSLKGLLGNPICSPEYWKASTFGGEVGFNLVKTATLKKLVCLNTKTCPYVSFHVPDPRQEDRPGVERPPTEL
Nature of the assay: Inhibition of ovine COX-1 using [14C] arachidonic acid as substrate at 4 uM preincubated for 17 mins before substrate addition measured after 3 mins by thin-layer chromatographic analysis. The method, boiled down: (§1)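 Purified ovine COX-1 or murine COX-2 preincubated with a single 4 μM inhibitor concentration for 17 min. […] Reaction quenched; radioactive products extracted and quantified. Mean ± SEM of two experiments.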

For assay [2], the target named is T2, Prostaglandin G/H synthase 2 (Mus musculus) (UniProt Q05769).
T2 sequence (whole entry): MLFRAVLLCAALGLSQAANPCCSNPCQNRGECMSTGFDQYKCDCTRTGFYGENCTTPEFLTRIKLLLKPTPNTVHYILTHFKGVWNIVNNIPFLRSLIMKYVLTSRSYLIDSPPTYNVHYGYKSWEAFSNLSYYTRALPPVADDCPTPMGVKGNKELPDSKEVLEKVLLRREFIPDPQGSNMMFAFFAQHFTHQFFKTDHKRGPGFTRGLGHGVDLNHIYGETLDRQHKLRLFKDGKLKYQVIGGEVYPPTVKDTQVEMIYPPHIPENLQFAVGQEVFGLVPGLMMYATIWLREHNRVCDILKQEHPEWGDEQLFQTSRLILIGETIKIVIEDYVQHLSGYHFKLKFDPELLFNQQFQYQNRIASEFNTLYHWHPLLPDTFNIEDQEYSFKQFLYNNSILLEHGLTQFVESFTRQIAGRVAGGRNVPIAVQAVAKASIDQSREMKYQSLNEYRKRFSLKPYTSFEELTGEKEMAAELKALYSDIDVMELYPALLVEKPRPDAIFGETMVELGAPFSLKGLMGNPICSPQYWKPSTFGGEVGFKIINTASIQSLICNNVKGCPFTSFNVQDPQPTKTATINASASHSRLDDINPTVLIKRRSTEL
Nature of the assay: Inhibition of mouse COX-2 using [14C] arachidonic acid as substrate at 4 uM preincubated for 17 mins before substrate addition measured after 3 mins by thin-layer chromatographic analysis. The method, boiled down: as §1

Consider `O=C(O)CC1=C/C(=C\c2ccc(Br)cc2)c2ccc(F)cc21`, for which the inhibition (in general, the change of the read-out against control, counted positive when it falls) is 73% in assay [1] and 34% in assay [2].
In the same order, the values of `COC(=O)CC1=C/C(=C\c2ccc(SC)cc2)c2ccc(F)cc21` are 39% and 9%.
The matching figures for `Cc1ccc(/C=C2\C=C(CC(=O)O)c3cc(F)ccc32)cc1`: 52% and 13%.
Regarding `CCOC(=O)C(C)(C)C1=C/C(=C\c2ccc(-c3ccc(F)cc3)cc2)c2ccc(F)cc21`, the values for the inhibition in assay [1] and in assay [2] were 10% and 0%, respectively.
In the same order, the values of `O=C(O)CC1=C/C(=C\c2cnc(C3CCCCC3)nc2)c2ccc(F)cc21` are 45% and 25%.
`CCOC(=O)C(C)(C)C1=C/C(=C\c2ccc3c(c2)Cc2ccccc2-3)c2ccc(F)cc21`: the figures for the inhibition in assay [1] and in assay [2] were 34% and 18%, respectively.
In the same order, the values of `CCOC(=O)CC1=C/C(=C\c2ccc(SC)cc2)c2ccc(F)cc21` are 20% and 0%.
As for `O=C(O)CC1=C/C(=C\c2ccc3cccnc3n2)c2ccc(F)cc21`, the inhibition in assay [1] was found to be 14%; in assay [2], 42%.
The matching figures for `O=C(O)CC1=C/C(=C\c2ccc(-c3ccc(F)nc3)cc2)c2ccc(F)cc21`: 27% and 10%.
For the molecule `CSc1ccc(/C=C2\C=C(CC(=O)NS(=O)(=O)c3ccc(C(C)=O)cc3)c3cc(F)ccc32)cc1`, the inhibition in assay [1] worked out at 3.5%; in assay [2], 26%.
The matching figures for `CSc1ccc(/C=C2\C=C(CC(=O)NS(=O)(=O)c3ccc(Br)cc3)c3cc(F)ccc32)cc1`: 40% and 30%.
The matching figures for `CSc1ccc(/C=C2\C=C(CC(=O)NS(=O)(=O)c3ccc(Cl)s3)c3cc(F)ccc32)cc1`: 59% and 34%.
The matching figures for `CSc1ccc(-c2ccc(/C=C3\C=C(CC(=O)O)c4cc(F)ccc43)cc2)cc1`: 68% and 18%.
On to `O=C(O)CC1=C/C(=C\c2ccc(-c3ccc(F)cc3)cc2)c2ccc(F)cc21`, for which the inhibition in assay [1] came out at 33%; in assay [2] it was 16%.
In the same order, the values of `CSc1ccc(/C=C2\C=C(CC(=O)NS(=O)(=O)c3ccc(OC(F)(F)F)cc3)c3cc(F)ccc32)cc1` are 47% and 32%.
The matching figures for `CC(C)(C)Oc1ccc(/C=C2\C=C(CC(=O)O)c3cc(F)ccc32)cc1`: 17% and 5%.
The matching figures for `CCOC(=O)C(C)(C)C1=C/C(=C\c2cn(C)c3ccccc23)c2ccc(F)cc21`: 47% and 22%.
On to `CCOC(=O)C(C)(C)C1=C/C(=C\c2cnc(-c3ccccc3)nc2C)c2ccc(F)cc21`, for which the values for the inhibition in assay [1] and in assay [2] were 25% and 9%, respectively.
In the same order, the values of `CCOC(=O)C(C)(C)C1=C/C(=C\c2ccc(-c3ccccc3)cc2)c2ccc(F)cc21` are 26% and 2%.
In the same order, the values of `COc1ccc(S(=O)(=O)NC(=O)CC2=C/C(=C\c3ccc(SC)cc3)c3ccc(F)cc32)cc1` are 58% and 8%.
Regarding `O=C(O)CC1=C/C(=C\c2ccc(C(F)(F)F)cc2)c2ccc(F)cc21`, the figures for the inhibition in assay [1] and in assay [2] were 81% and 60%, respectively.
`CSc1ccc(/C=C2\C=C(CC(=O)NS(=O)(=O)c3ccc4ccccc4c3)c3cc(F)ccc32)cc1`: the inhibition is 74% in assay [1] and 26% in assay [2].
The molecule `CC(C(=O)O)C1=C/C(=C\c2ccc(-c3ccccc3)cc2)c2ccc(F)cc21` (stereo not given) registered an inhibition in assay [1] of 30%. In assay [2], the inhibition entry is “inactive”.
For the molecule `CCOC(=O)C(C)(C)C1=C/C(=C\c2ccc(SC)cc2)c2ccc(F)cc21`, the inhibition in assay [1] was determined as 43%; in assay [2], 0%.
The matching figures for `O=C(O)CC1=C/C(=C\c2ccc3c(c2)Cc2ccccc2-3)c2ccc(F)cc21`: 70% and 26%.
In the same order, the values of `O=C(O)CC1=C/C(=C\c2ccc(F)c3ccccc23)c2ccc(F)cc21` are 61% and 22%.
The matching figures for `O=C(O)CC1=C/C(=C\c2ccc3ccccc3c2)c2ccc(F)cc21`: 75% and 34%.
With `CS(=O)(=O)c1ccc(-c2cccc(/C=C3\C=C(CC(=O)O)c4cc(F)ccc43)n2)cc1`, the inhibition in assay [1] came out at 13%; in assay [2] it was 54%.
In the same order, the values of `CSc1ccc(/C=C2\C=C(CC(=O)NS(=O)(=O)c3ccc(F)cc3)c3cc(F)ccc32)cc1` are 44% and 20%.
In the same order, the values of `O=C(O)CC1=C/C(=C\c2ccc3cccnc3c2)c2ccc(F)cc21` are 58% and 16%.
The matching figures for `COc1ccc(-c2cccc(/C=C3\C=C(CC(=O)O)c4cc(F)ccc43)n2)cc1`: 35% and 56%.
For `O=C(O)CC1=C/C(=C\c2ccc(S(=O)(=O)C(F)(F)F)cc2)c2ccc(F)cc21`, the inhibition in assay [1] amounted to 34%; in assay [2], 16%.
In the same order, the values of `O=C(O)CC1=C/C(=C\c2ccc(-c3ccccc3)nc2)c2ccc(F)cc21` are 55% and 5%.
In the case of `CCOC(=O)C(C)(C)C1=C/C(=C\c2cccc(-c3ccccc3)c2)c2ccc(F)cc21`, the inhibition in assay [1] was 24%; in assay [2], 4%.
The matching figures for `CSc1ccc(/C=C2\C=C(C(C)(C)C(=O)O)c3cc(F)ccc32)cc1`: 17% and 16%.
In the same order, the values of `O=C(O)CC1=C/C(=C\c2ccc(-c3ccccc3)c(F)c2)c2ccc(F)cc21` are 44% and 34%.
The matching figures for `C[S+]([O-])c1ccc(/C=C2\C=C(CC(=O)O)c3cc(F)ccc32)cc1` (stereo not given): 27% and 8.5%.
Consider `O=C(O)CC1=C/C(=C\c2cccc(-c3cccs3)n2)c2ccc(F)cc21`, for which the inhibition is 15% in assay [1] and 28% in assay [2].
`O=C(O)CC1=C/C(=C\c2ccc(SC(F)(F)F)cc2)c2ccc(F)cc21`: the inhibition was found to be 77% in assay [1] and 35% in assay [2].
On to `CCOC(=O)C(C)C1=C/C(=C\c2ccc(-c3ccccc3)cc2)c2ccc(F)cc21` (stereo not given), for which the inhibition in assay [1] is 30%; in assay [2], 0%.
In the same order, the values of `CSc1ccc(/C=C2\C=C(CC(=O)NS(=O)(=O)c3ccccc3C)c3cc(F)ccc32)cc1` are 60% and 36%.
The matching figures for `COc1ccc2c(c1)C(CC(=O)O)=C/C2=C\c1ccc(-c2ccccc2)cc1`: 38% and 2%.
The matching figures for `O=C(O)CC1=C/C(=C\c2cccc(-c3ccc4c(c3)OCO4)n2)c2ccc(F)cc21`: 59% and 43%.
For `CSc1ccc(/C=C2\C=C(CC(=O)NS(=O)(=O)c3ccc(C(C)C)cc3)c3cc(F)ccc32)cc1`, the figures for the inhibition in assay [1] and in assay [2] were 45% and 2%, respectively.
Take `CCOC(=O)C(C)(C)C1=C/C(=C\c2ccc(-c3ccccc3)c(F)c2)c2ccc(F)cc21`: the inhibition in assay [1] was 40%; in assay [2] it was 15%.
In the same order, the values of `O=C(O)CC1=C/C(=C\c2cccc(-c3ccc(F)cc3)n2)c2ccc(F)cc21` are 17% and 81%.
In the same order, the values of `CCOC(=O)C(C)(C)C1=C/C(=C\c2cc(-c3ccc(C)cc3)on2)c2ccc(F)cc21` are 37% and 0%.
In the same order, the values of `CSc1ccc(/C=C2\C=C(CC(=O)NS(C)(=O)=O)c3cc(F)ccc32)cc1` are 21% and 7%.
Regarding `CCOC(=O)CC1=C/C(=C\c2ccc(C(=O)OCC)cc2)c2ccc(F)cc21`, the inhibition came to 39% in assay [1] and 0% in assay [2].
In the same order, the values of `CCOC(=O)C(C)(C)C1=C/C(=C\c2cccc(-c3ccc(F)cc3)n2)c2ccc(F)cc21` are 24% and 21%.
